# In ChEMBL document CHEMBL1151472, “In vitro interactions between tacrolimus and azoles against Candida albicans determined by different methods” (2008):
# Key:
# Type in all cases: functional
# Candida albicans [1] = assay: Antimicrobial activity against azole-resistant Candida albicans isolate CA10 assessed as growth at 0.25 ug/ml cotreated with 0.016 ug/ml calcineurin signaling inhibitor Tacrolimus after 48 hrs by microdilution checkboard technique relative to control; set-up: scale not given: the % may be the effect or the level left
# How it was run: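 Checkerboard microdilution in RPMI 1640 (pH 7.0, 2% dextrose, 0.165 M MOPS). Azole dilutions run along columns and FK506 along rows, at 4× final concentration. Final inoculum 2.5 × 10^3 CFU/ml from Sabouraud-subcultured cells. Incubated 35°C for 48 h; OD read at 492 nm. Background from microorganism-free plates subtracted. Growth % = well OD / drug-free well OD. Triplicate on different days, values averaged.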
# Candida albicans [2] = assay: Antimicrobial activity against azole-resistant Candida albicans isolate CA10 assessed as growth at 0.5 ug/ml cotreated with 0.002 ug/ml calcineurin signaling inhibitor tacrolimus after 48 hrs by microdilution checkerboard technique relative to control; set-up: scale not given: the % may be the effect or the level left
# How it was run: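 Checkerboard microdilution in MOPS-buffered RPMI 1640 (pH 7.0, 2% dextrose). Final ranges: azole 0.125–128 μg/ml (FLC) or 0.008–8 μg/ml (ITR, VRC), tacrolimus 0.002–0.125 μg/ml; solvent 1% in single-drug wells. Inoculum 2.5 × 10^3 CFU/ml, 35°C, 48 h. Growth % = background-subtracted OD492 of each well / drug-free well. Triplicate on different days.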
# Candida albicans [3] = assay: Antimicrobial activity against azole-resistant Candida albicans isolate CA10 assessed as log reduction in colony count at 10 ug/ml co-treated with calcineurin signaling inhibitor tacrolimus after 48 hrs by XTT assay
# How it was run: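 Same time-kill setup (10^5 CFU/ml start, azole ± 0.016 μg/ml FK506, 35°C). At each time point, aliquots were mixed 1:1 with XTT (0.5 g/liter in Ringer's lactate) plus 10 μM menadione final. Incubation was in the dark for up to 2 h at 35°C, then formazan was read at 492 nm. OD was converted to CFU via a standard curve (Y = 4.2610x + 4.2087). Triplicate.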
structure (smiles),measurement,setting,value
OC(Cn1cncn1)(Cn1cncn1)c1ccc(F)cc1F [FLUCONAZOLE],Activity,Candida albicans [1],23%
same,Activity,Candida albicans [2],55%
same,Activity,Candida albicans [3],2.37
